Screening data: PubChem, several laboratories
The entries come from a sample that favours hits as a whole.
S1P3 antag: antagonists of human S1P3 receptor. CHO S1P3 NFAT-BLA reporter, FRET fluorescence, antagonist mode. inhibition, % at 4.98 µM. Q99500. AID 485. 0.27% of 170,000 active;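 active means inhibition above the plate cutoff, the mean inhibition of test wells on that plate plus 3 SD, cut at about 28% in these data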;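 further: cells challenged with S1P at its EC80 of 0.8 µM; blue over green emission ratio from cleaved BLA substrate after 4 h stimulation; 0% = S1P-stimulated wells and 100% = unstimulated DMSO-only wells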
Lmaj promast: inhibitors of Leishmania major promastigote growth. Leishmania major promastigotes, resazurin fluorescence viability. inhibition, % at 10 µM. 9% of 200,000 active. AID 1063; in the data active means inhibition above about 50%;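 further: promastigotes grown with compound for 44 hours at 28 °C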
S1P4 antag: human S1P4 receptor antagonism; S1P4-expressing cells, antagonist mode, reporter read-out; inhibition, % at 4.98 µM; 0.26% of 220,000 active; in the data active means inhibition above about 29%;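 further: 0% = wells stimulated with agonist and 100% = vehicle wells without agonist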
Target sequence (O95977 whole entry, looked up): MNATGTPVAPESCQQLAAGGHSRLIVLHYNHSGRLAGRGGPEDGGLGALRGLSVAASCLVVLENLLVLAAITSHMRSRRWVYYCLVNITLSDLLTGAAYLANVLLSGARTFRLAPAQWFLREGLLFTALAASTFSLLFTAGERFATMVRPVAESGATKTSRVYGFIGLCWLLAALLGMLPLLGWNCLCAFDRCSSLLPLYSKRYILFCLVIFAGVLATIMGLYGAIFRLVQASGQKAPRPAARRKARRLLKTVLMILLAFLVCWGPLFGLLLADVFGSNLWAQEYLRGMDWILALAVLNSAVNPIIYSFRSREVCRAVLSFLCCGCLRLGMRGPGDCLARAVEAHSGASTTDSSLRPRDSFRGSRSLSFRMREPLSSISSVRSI
S1P4 agonist: human S1P4 receptor agonism; O95977; 0.35% of 220,000 active; activation, % at 4.98 µM; S1P4-expressing cell line, agonist reporter assay; in the data active means activation above about 11%;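 further: 0% = DMSO vehicle and 100% = reference agonist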
MDM2 E3 inh: blocks human Mdm2 ubiquitin ligase activity | Q00987 | cell-based MDM2 ubiquitination luciferase reporter, 2 h; 0 = plate control, 100 = twice control, blank-subtracted | signal enhancement, % at 5 µM | 0.11% of 210,000 active | AID 1230;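 active means signal enhancement of 30% or more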;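 further: luminescence tracks abundance of the self-degrading MDM2-luciferase fusion protein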
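Test system: stable mammalian line carrying autodegrading MDM2–luciferase fusion reporter; quantity: 2000 cells in each well; times: 4 h cell settling then 2 h compound exposure, 37 °C; detection: luminescence with SteadyLite reagent, 15 min at room temperature; evaluation: percent signal gain over controls, blank-subtracted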
* marks the source's active call; other numbers are inactive results; / = no result shown.

SMILES | S1P3 antag | Lmaj promast | S1P4 antag | S1P4 agonist | MDM2 E3 inh
Cc1ccc2nc(-c3ccncc3)c(NC3CCCC3)n2c1 | -1.7 | 30.8 | 8.3 | 0.3 | -5.7
COc1ccccc1/C=C/C=N/NC(=O)c1cccs1 | 21.3 | / | -11.4 | 2.7 | -6.7
CCn1c(SCC(=O)Nc2ccc3c(c2)OCCO3)nnc1-c1ccco1 | -29.5 | 0.1 | 15.3 | -0.9 | -7.0
COc1ccc(OC)c(NC(=O)CCN2CCN(c3ccccc3F)CC2)c1 | / | -0.4 | -23.0 | 2.3 | -14.6
Cc1cc(NC(=O)Cc2ccccc2)c2ccccc2n1 | 14.3 | 2.9 | -7.4 | 0.3 | -38.9
O=C(c1nc2ccccn2c1CNCCOc1cccnc1)N1CCOCC1 | -20.8 | -3.8 | 2.6 | -0.1 | -20.3
CCCCN(CCCC)S(=O)(=O)c1ccc(NC(=O)c2ccc([N+](=O)[O-])cc2Cl)cc1 | -1.0 | 99.9* | -0.5 | -2.8 | -4.1
CSc1cccc(NC(=S)N2CCC(N(C)C(C)C)CC2)c1 | 4.0 | 62.2* | -23.2 | 2.9 | 12.8
COC(C[C@H]1O[C@H]1[C@H](O)COCc1ccccc1)OC | / | / | / | / | 22.3
Cc1cccc(C)c1NC(=O)CCCSc1nnc(-c2ccc(Cl)cc2)n1-c1ccccc1 | -9.8 | 56.5* | -24.3 | -0.5 | -15.9
COc1ccc(S(=O)(=O)Nc2ccc3c(c2)OCCO3)cc1Cl | 26.6 | 70.8* | -28.7 | -0.6 | -16.5
Fc1ccc(-c2cc3nc(-c4ccccc4)cc(N4CCN(CCN5CCOCC5)CC4)n3n2)cc1 | 2.9 | 77.3* | -0.9 | 0.6 | -10.2
O=C(COc1ccccc1C(=O)NCC1CCCO1)Nc1ccc(Br)cc1 (stereo unspecified) | -13.2 | 4.4 | -23.9 | -0.5 | 9.5
CCN(CC)S(=O)(=O)c1cc(NC(=O)C(=O)c2c(-c3ccccc3)cc3ccccn23)ccc1C | / | 90.9* | 6.6 | -4.2 | -16.4
CC(=O)Nc1ccc(/C=C(\C#N)C(=O)NC2CCCCC2C)cc1 (stereo unspecified) | -5.4 | 33.1 | 6.2 | 1.7 | 0.7
O=C(COC(=O)CC(c1ccccc1)c1ccccc1)Nc1c(F)cccc1F | -5.3 | 50.1* | -12.4 | 1.0 | -0.6
COc1ccc(C(O)P(=O)(OCC(C)C)OCC(C)C)c(OC)c1 (stereo unspecified) | -11.5 | 65.2* | -4.7 | 1.1 | -8.8
COc1cc(CC(=O)O)ccc1OCc1ccccc1 | -5.7 | / | 10.8 | -0.2 | 3.0
COC(=O)c1ccc(C(=O)OC)c(NC(=O)COC(=O)C2CC2C)c1 (stereo unspecified) | / | 75.8* | -4.0 | 0.4 | -12.3
Cc1ccc(C)c2[nH]c(=O)c(CN(Cc3ccco3)C(=S)NCC3CCCO3)cc12 (stereo unspecified) | 9.5 | 58.6* | -21.0 | 1.5 | -1.1
COc1ccc(NC(=O)C(=O)NCCC2=CCCCC2)c(OC)c1 | -3.9 | 54.6* | -4.2 | -1.0 | -6.0
CCC1(c2ccc(Cl)cc2)NC(=S)N(c2ccccc2)N1 (stereo unspecified) | 2.0 | -6.4 | -21.1 | 5.3 | -12.4
O=C(NCC(c1cccnc1)N1CCN(c2ccccc2)CC1)c1ccco1 (stereo unspecified) | -20.1 | 89.3* | -16.4 | 0.2 | /
Cc1cc(C(=O)CSc2n[nH]c(-c3ccccc3F)n2)c(C)n1Cc1cccs1 | / | 83.1* | -11.2 | 6.9 | -1.1
CC(=O)CSc1nc2ccc(Nc3nc(N4CCOCC4)nc(N4CCOCC4)n3)cc2s1 | 29.0 | 64.4* | -5.5 | -1.1 | -15.9
SMILES | S1P3 antag | Lmaj promast | S1P4 antag | S1P4 agonist | MDM2 E3 inh
CC(C)CC(=O)NC(=S)Nc1ccc(NC(=O)c2cccs2)cc1 | / | 2.7 | 2.3 | -4.6 | -16.1
C=CCn1c(CCC(O)COCCCCC)n[nH]c1=S (stereo unspecified) | 0.0 | / | -6.0 | 0.0 | -12.0
COc1ccc(CCn2c(Br)nc3c2c(=O)[nH]c(=O)n3C)cc1 | / | 91.5* | 6.5 | -1.7 | -5.3
CCOC(=O)C(Oc1ccc2c(-c3ccccc3)cc(=O)oc2c1C)c1ccccc1 (stereo unspecified) | 0.5 | 100.2* | 1.3 | -2.1 | -14.6
O=C(CCl)N(c1ccccc1)c1ccccc1 | -15.7 | 77.2* | 3.7 | 3.7 | -11.4
O=C(Oc1ccc(Nc2ncnc3ccccc23)cc1)c1cccnc1 | 6.1 | 0.7 | -14.6 | 0.0 | -3.7
O=C(CN1CCSC1=NCc1ccccc1)c1ccc(Cl)cc1 | 2.5 | 6.7 | -8.0 | -1.1 | /
COc1ccc(CN(C(=O)c2ccco2)c2ccc(Br)cc2)cc1OC | -17.4 | -2.7 | -25.8 | -0.1 | -11.4
COc1ccc(NC(=O)CSc2nc3ccccc3c(=O)n2CCCN2CCCCC2)c(OC)c1 | / | 100.4* | -2.0 | 1.1 | -6.2
Cc1ccc(C)c(OCCn2cc(/C=C(/C#N)C(=O)NCC3CCCO3)c3ccccc32)c1 (stereo unspecified) | -16.1 | 97.9* | -27.1 | 0.5 | -21.4
CCC(c1nnnn1C(C)(C)C)N(Cc1ccco1)Cc1cc2cccc(C)c2[nH]c1=O (stereo unspecified) | / | 61.5* | -2.2 | 2.2 | -21.5
NC(=O)c1oc2ccc(Cl)cc2c1NC(=O)CN1CCOCC1 | -15.8 | 11.4 | -11.8 | 0.4 | 1.9
CSc1ccccc1NC(=O)CN1CCN(Cc2ccccc2)CC1 | -10.4 | -3.5 | -8.6 | -1.0 | -13.3
O=C(Nc1cc(C(F)(F)F)ccc1-n1cncn1)c1ccc(-c2ccccc2)cc1 | / | 90.1* | 4.1 | 2.2 | -6.3
O=C(C1CCN(Cc2ccc(OCc3ccccc3)cc2)CC1)N1CCCC1 | 2.6 | -6.0 | -32.5 | -1.2 | 2.8
O=C(CSc1nnnn1-c1ccccc1)N1N=CCC1c1ccccc1 (stereo unspecified) | 3.9 | -2.9 | -1.1 | -2.1 | -7.9
CCc1cccc(NC(=O)CS(=O)Cc2nc(-c3ccc(C)cc3)oc2C)c1 (stereo unspecified) | 19.3 | 1.4 | -20.5 | -0.6 | -14.8
CCCOc1ccc(C2C(C(=O)/C=C/c3ccco3)=C(O)C(=O)N2CCN2CCOCC2)cc1OC (stereo unspecified) | -9.5 | -6.7 | -22.4 | -0.1 | -4.2
COc1ccc([N+](=O)[O-])cc1NC(=O)C(C)N(C)Cc1ccc(Br)cc1 (stereo unspecified) | 0.5 | 56.6* | -12.1 | 0.9 | -0.8
Cc1ccc(C)c(NS(=O)(=O)c2cc(C(=O)Nc3ccccc3-c3ccccc3)ccc2C)c1 | / | 25.9 | -7.4 | 2.6 | -13.1
CCN(CC)S(=O)(=O)c1ccc(OC)c(NC(=O)C2CC(=O)N(c3ccc(C)cc3)C2)c1 (stereo unspecified) | 4.1 | 11.1 | -9.0 | 1.2 | -4.7
CCN(CC)CCn1c(NCc2nc3ccccc3n2Cc2ccccc2)nc2ccccc21 | / | 100.1* | -4.4 | -1.9 | -11.3
CCOCCCNC(=O)/C(C#N)=C/c1ccccc1F | 3.9 | 28.4 | -25.2 | 1.5 | -7.8
C=CCn1c(O)c(N=NC(=S)Nc2ccc(OC)cc2)c2ccccc21 | -2.0 | 87.1* | 2.9 | -2.0 | -89.2
CCN1CCN(c2cc(C)c3cc(NC(=S)N4CCCCC4)ccc3n2)CC1 | -10.2 | 57.7* | -22.4 | 1.1 | -12.1
Cc1ccc(/C=C2/SC(=S)N(CCC(=O)N3CCN(C)CC3)C2=O)cc1 | -8.9 | 97.0* | -16.0 | -1.6 | -3.5
CC(OC(=O)CCc1nc2ccccc2c(=O)[nH]1)C(=O)NC1CCCC1 (stereo unspecified) | 12.5 | -4.3 | 2.5 | 0.8 | -15.9
Cc1ccc(-c2cc(N)n(Cc3ccc(Cl)cc3)n2)cc1 | / | 86.6* | -18.7 | 2.1 | -5.3
